Data on four compounds can be found in ChEMBL document CHEMBL4033612, “The Bibenzyl Canniprene Inhibits the Production of Pro-Inflammatory Eicosanoids and Selectively Accumulates in Some Cannabis sativa Strains” (J Nat Prod, 2017).

The source made the active and inactive calls. No cut-off for these calls is given here.

Assay [1] has as its target T1, Polyunsaturated fatty acid 5-lipoxygenase (Homo sapiens) (UniProt P09917).
T1 sequence (whole entry): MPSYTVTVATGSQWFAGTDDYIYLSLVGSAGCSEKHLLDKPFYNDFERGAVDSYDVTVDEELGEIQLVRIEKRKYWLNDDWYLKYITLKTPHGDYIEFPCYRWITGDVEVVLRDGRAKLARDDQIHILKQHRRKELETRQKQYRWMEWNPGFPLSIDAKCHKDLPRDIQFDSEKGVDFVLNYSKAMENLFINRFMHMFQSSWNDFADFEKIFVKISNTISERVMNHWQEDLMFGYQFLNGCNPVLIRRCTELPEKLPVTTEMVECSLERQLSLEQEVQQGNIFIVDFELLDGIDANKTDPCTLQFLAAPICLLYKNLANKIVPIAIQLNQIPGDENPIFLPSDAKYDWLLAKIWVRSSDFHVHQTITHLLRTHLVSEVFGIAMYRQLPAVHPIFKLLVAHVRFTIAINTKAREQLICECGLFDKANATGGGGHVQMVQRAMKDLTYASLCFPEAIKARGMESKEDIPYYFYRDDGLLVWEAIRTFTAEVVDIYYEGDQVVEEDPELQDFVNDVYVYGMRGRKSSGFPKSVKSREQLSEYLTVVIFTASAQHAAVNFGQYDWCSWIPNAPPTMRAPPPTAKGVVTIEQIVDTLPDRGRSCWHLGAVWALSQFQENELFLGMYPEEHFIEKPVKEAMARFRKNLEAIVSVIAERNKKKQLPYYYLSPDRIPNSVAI
The experiment in a line: Inhibition of human recombinant 5-lipoxygenase expressed in Escherichia coli MV1190 up to 10 uM pre-incubated for 10 mins before arachidonic acid substrate addition and measured after 10 mins by RP-HPLC method. An outline of the steps:
(§1)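 5-LO expressed at 27 °C in transformed E. coli, lysed, sonicated, spun at 40000g; supernatant partially purified on ATP-agarose and used at once. Enzyme diluted in ice-cold PBS with 1 mM EDTA and 1 mM ATP, preincubated with compound 10 min at 4 °C, warmed 30 s at 37 °C. Reaction started with 2 mM CaCl2 plus 20 μM AA, 10 min at 37 °C, stopped with methanol. Products analysed by RP-HPLC. IC50 by linear interpolation around 50% activity.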

The target in assay [2] is T2, Prostaglandin E synthase (Homo sapiens) (UniProt O14684).
T2 sequence (whole entry): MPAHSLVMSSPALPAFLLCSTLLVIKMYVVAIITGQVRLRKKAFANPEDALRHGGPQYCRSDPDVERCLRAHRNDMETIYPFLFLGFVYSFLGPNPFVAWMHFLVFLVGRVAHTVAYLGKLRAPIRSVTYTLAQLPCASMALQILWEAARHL
Briefly: Inhibition of mPGES-1 in interleukin-1 beta-stimulated human A549 cells microsomal membranes up to 10 uM assessed as reduction in conversion of PGH2 to PGE2 pre-incubated for 15 mins followed by PGH2 substrate addition measured after 1 min by RP-HPLC method. The assay is classed as cell-based. Summed up:
(§2)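 A549 cells treated with 1 ng/mL IL-1β for 48 h, sonicated, and microsomes isolated at 174000g. Membranes were diluted in 0.1 M potassium phosphate pH 7.4 with 2.5 mM glutathione and given compound or vehicle for 15 min at 4 °C. PGH2 was added and the reaction ran 1 min at 4 °C, then was stopped with FeCl2/citric acid containing 11β-PGE2 internal standard. PGE2 was taken by SPE and measured by RP-HPLC. IC50 by linear interpolation.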

Assay [3] has as its target T3, Polyunsaturated fatty acid 5-lipoxygenase (Homo sapiens, UniProt P09917).
T3 sequence (P09917 whole entry): T1 sequence (whole entry)
The experiment in a line: (§3) Inhibition of human recombinant 5-lipoxygenase expressed in Escherichia coli MV1190 pre-incubated for 10 mins before arachidonic acid substrate addition and measured after 10 mins by RP-HPLC method. Summed up:
as §1

Assay [4] has as its target T1, Polyunsaturated fatty acid 5-lipoxygenase (Homo sapiens). Described as §3. Summed up:
as §1

Another assay concerns the target T4, Prostaglandin E synthase (Homo sapiens, UniProt O14684).
T4 sequence (O14684 whole entry): T2 sequence (whole entry)
The experiment in a line: (§4) Inhibition of mPGES-1 in interleukin-1 beta-stimulated human A549 cells microsomal membranes assessed as reduction in conversion of PGH2 to PGE2 pre-incubated for 15 mins followed by PGH2 substrate addition measured after 1 min by RP-HPLC method. The assay is classed as cell-based. Summed up: as §2

The target in assay [5] is T2, Prostaglandin E synthase (Homo sapiens). The description is as §4. The assay is classed as cell-based. Summed up:
as §2

As to `COc1cc(O)c2c(c1)CCC21CCC(O)CC1` (stereo not given), the inhibition result in assay [1] and in assay [2] was “inactive” throughout.

On to `COc1cc(O)c2c(c1)CCC21C=CC(=O)CC1` (stereo not given), for which the inhibition entry in assay [2] was “inactive”. Moreover, the IC50 in assay [3] worked out at 9300 nM.

For the compound `COc1cc(O)cc(CCc2ccc(OC)c(O)c2CC=C(C)C)c1`, the inhibition result in assay [4] and in assay [5] was “Dose-dependent effect” in each case. The IC50 in assay [3] was found to be 400 nM; on Prostaglandin E synthase it was 10000 nM.

`COc1cc(-c2cc(=O)c3c(O)c(C/C=C(\C)CCC=C(C)C)c(O)cc3o2)ccc1O`: the IC50 in assay [3] turned out to be 1300 nM; at Prostaglandin E synthase it was 1800 nM.
